According to ChEMBL document CHEMBL3808293, “Antiproliferative activity and apoptosis inducing effects of nitric oxide donating derivatives of evodiamine” (Bioorg Med Chem, 2016):
pIC50: −log10 of the molar value.

Assays:
[1] = Antiproliferative activity against human Bel7402 cells after 72 hrs by MTT assay; assay type: functional, cell-based; conditions: Bel-7402, 72 h
Method in brief: (§1)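 Cells pre-incubated 24 h at 37 °C, 5% CO2, then exposed to compounds for 72 h. MTT (5 mg/mL solution) added for a further 4 h, formazan dissolved in DMSO, OD read at 570 nm. Negative reference 0.1% DMSO; evodiamine and 5-Fu as positive references. IC50 is the concentration inhibiting 50% of growth; mean ± SD of three independent experiments.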

[2] = Antiproliferative activity against human BGC823 cells after 72 hrs by MTT assay; assay type: functional, cell-based; conditions: BGC-823, 72 h; method in brief: as §1
[3] = Antiproliferative activity against human L02 cells after 72 hrs by MTT assay; assay type: cell-based; conditions: L02, 72 h; method in brief: as §1
[4] = test system: A549; assay: Antiproliferative activity against human A549 cells after 72 hrs by MTT assay; assay type: functional, cell-based; conditions: A549, 72 h; method in brief: as §1
[5] = test system: BGC-823; assay: Induction of NO release in human BGC823 cells at 100 uM incubated for 1 hr by Griess assay; assay type: functional
Method in brief: (§2)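 Cells exposed to 100 μM compound; the methods give 150 min, the results text 1 h. Cell lysates mixed with Griess reagent 10 min at 37 °C, absorbance read at 540 nm. Nitrite quantified against a sodium nitrite standard curve; 0.4% DMSO-treated cells gave background. Mean ± SD of three independent experiments.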

[6] = test system: L02; assay: Induction of NO release in human L02 cells at 100 uM incubated for 1 hr by Griess assay; assay type: functional; method in brief: as §2
[7] = test system: Bel-7402; assay: Induction of NO release in human Bel7402 cells at 100 uM incubated for 1 hr by Griess assay; assay type: functional; method in brief: as §2

Row | SMILES | pIC50 [4] | pIC50 [1] | pIC50 [2] | pIC50 [3] | Activity [5] | Activity [6] | Activity [7]
1 | CN1c2ccccc2C(=O)N2CCc3c([nH]c4ccccc34)C21 (configuration not stated) | 6.01 | 5.91 | 5.94 | 6.47 | – | – | –
2 | CN1c2ccccc2C(=O)N2CCc3c(n(CCCCCCO[N+](=O)[O-])c4ccccc34)C21 (configuration not stated) | < 4.00 | 4.54 | < 4.00 | < 4.00 | 100 µM | 16.4 µM | 104 µM
3 | CN1c2ccccc2C(=O)N2CCc3c(n(CCCOC(=O)CCC(=O)OCCOc4no[n+]([O-])c4S(=O)(=O)c4ccccc4)c4ccccc34)C21 (configuration not stated) | 5.27 | 5.33 | 7.22 | 5.20 | 97.6 µM | 18 µM | 97 µM

Now from value to compound, other results behind:

Row | pIC50 [4] | SMILES | pIC50 [1] | pIC50 [2] | pIC50 [3] | Activity [5] | Activity [6] | Activity [7]
4 | 6.64 | CN1c2ccccc2C(=O)N2CCc3c(n(CCOc4no[n+]([O-])c4S(=O)(=O)c4ccccc4)c4ccccc34)C21 (configuration not stated) | 6.26 | 7.70 | 7.70 | 78.8 µM | 18.5 µM | 77.5 µM
5 | < 4.00 | CN1c2ccccc2C(=O)N2CCc3c(n(CCCO[N+](=O)[O-])c4ccccc34)C21 (configuration not stated) | 4.89 | < 4.00 | < 4.00 | 83.8 µM | 19.4 µM | 78.5 µM
